Experimental data from ChEMBL document CHEMBL1154391, “Novel thienopyrimidine and thiazolopyrimidine kinase inhibitors with activity against Tie-2 in vitro and in vivo” (Bioorg Med Chem Lett, 2009).
≈ marks a conversion by molar mass, not a printed value. One block for each compound: values may come before it. Calls of active or inactive are those of the source. The rule behind the calls is not given here.

What was measured:
[1] = Cmax in rat at 1 mg/kg, po; type: ADME, organism-based; parameters: dose 1 mg/kg, route oral; conditions: in vivo
Angiopoietin-1 receptor [2] = target: T1, Angiopoietin-1 receptor (Homo sapiens, UniProt Q02763); experiment: Inhibition of Tie-2 phosphorylation by cell based assay
[3] = Volume of distribution at steady state in rat at 2 mg/kg, iv and 5 mg/kg, po; type: ADME, organism-based; conditions: in vivo, read-out: Vdss
[4] = Half life in rat at 5 mg/kg, po; type: ADME, organism-based; parameters: dose 5 mg/kg, route oral; conditions: in vivo
[5] = Clearance in rat at 2 mg/kg, iv and 5 mg/kg, po; type: ADME, organism-based; conditions: in vivo
[6] = target: Vascular endothelial growth factor receptor 1 (Homo sapiens) (UniProt P17948); experiment: Inhibition of Flt-1
[7] = Bioavailability in rat at 2 mg/kg, iv and 5 mg/kg, po; type: ADME, organism-based; conditions: in vivo
[8] = (§1) Protein binding in rat plasma; type: ADME, cell-free; conditions: read-out: PPB (converted)
[9] = target: Vascular endothelial growth factor receptor 2 (Homo sapiens) (UniProt P35968); experiment: Inhibition of FLt
Angiopoietin-1 receptor [10] = target: T1, Angiopoietin-1 receptor; experiment: Inhibition of Tie-2
Plasma = experiment: as §1; type: ADME, cell-free
[11] = Aqueous solubility at pH 7
[12] = Lipophilicity, log D of the compound; conditions: octanol/water
Rattus norvegicus [13] = experiment: Hypotensive activity in rat assessed as VEGF-induced reduction in blood pressure at 20 mg/kg, iv; type: functional, organism-based; parameters: dose 20 mg/kg
Method in brief: (§2)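 Male Alderley Park rats anaesthetised with α-chloralose iv, maintained with thiopentone ip. Carotid artery cannulated for blood pressure recording by pressure transducer. Jugular vein cannulated for bolus VEGF or Ang-1 in 0.85% NaCl. Ang-1 was baculovirus/insect-cell expressed, 40–60 µg per batch, adjusted to give a 10–20 mmHg fall. Compound or vehicle given iv (25% w/v hydroxypropyl-β-cyclodextrin, Sorensen phosphate pH 5.5).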

Rattus norvegicus [14] = experiment: Hypotensive activity in rat assessed as reversal of angiopoietin-1-induced reduction in blood pressure at 20 mg/kg, iv; type: functional, organism-based; parameters: dose 20 mg/kg; method in brief: as §2

T1 sequence (Q02763 whole entry): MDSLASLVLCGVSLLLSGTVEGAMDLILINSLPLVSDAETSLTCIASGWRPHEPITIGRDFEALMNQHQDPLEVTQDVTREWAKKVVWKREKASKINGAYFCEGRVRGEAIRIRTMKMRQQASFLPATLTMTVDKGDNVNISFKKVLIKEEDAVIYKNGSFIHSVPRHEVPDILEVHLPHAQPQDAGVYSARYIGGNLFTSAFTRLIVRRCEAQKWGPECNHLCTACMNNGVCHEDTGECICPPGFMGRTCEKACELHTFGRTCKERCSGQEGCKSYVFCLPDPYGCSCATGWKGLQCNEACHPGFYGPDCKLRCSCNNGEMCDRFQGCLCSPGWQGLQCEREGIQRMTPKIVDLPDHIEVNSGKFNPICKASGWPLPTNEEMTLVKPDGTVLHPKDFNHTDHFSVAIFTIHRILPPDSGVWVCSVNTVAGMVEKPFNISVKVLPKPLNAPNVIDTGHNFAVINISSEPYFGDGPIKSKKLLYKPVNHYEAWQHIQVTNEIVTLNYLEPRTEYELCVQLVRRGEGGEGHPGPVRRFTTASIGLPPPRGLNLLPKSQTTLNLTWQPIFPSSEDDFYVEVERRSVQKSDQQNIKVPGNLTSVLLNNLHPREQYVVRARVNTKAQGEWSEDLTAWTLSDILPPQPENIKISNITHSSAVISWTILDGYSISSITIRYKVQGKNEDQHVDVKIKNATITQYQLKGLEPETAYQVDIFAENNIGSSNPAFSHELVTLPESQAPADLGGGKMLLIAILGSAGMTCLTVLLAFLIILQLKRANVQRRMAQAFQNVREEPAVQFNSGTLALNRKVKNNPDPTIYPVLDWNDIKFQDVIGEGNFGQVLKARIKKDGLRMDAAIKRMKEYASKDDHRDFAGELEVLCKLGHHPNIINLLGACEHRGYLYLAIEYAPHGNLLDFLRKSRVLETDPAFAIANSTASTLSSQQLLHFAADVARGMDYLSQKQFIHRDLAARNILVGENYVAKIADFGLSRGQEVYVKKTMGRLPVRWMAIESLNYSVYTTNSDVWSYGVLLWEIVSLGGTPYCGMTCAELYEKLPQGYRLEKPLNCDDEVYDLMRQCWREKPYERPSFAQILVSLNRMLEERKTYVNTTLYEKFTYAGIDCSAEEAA
Sequence of Vascular endothelial growth factor receptor 1 (Homo sapiens) (P17948 whole entry, looked up): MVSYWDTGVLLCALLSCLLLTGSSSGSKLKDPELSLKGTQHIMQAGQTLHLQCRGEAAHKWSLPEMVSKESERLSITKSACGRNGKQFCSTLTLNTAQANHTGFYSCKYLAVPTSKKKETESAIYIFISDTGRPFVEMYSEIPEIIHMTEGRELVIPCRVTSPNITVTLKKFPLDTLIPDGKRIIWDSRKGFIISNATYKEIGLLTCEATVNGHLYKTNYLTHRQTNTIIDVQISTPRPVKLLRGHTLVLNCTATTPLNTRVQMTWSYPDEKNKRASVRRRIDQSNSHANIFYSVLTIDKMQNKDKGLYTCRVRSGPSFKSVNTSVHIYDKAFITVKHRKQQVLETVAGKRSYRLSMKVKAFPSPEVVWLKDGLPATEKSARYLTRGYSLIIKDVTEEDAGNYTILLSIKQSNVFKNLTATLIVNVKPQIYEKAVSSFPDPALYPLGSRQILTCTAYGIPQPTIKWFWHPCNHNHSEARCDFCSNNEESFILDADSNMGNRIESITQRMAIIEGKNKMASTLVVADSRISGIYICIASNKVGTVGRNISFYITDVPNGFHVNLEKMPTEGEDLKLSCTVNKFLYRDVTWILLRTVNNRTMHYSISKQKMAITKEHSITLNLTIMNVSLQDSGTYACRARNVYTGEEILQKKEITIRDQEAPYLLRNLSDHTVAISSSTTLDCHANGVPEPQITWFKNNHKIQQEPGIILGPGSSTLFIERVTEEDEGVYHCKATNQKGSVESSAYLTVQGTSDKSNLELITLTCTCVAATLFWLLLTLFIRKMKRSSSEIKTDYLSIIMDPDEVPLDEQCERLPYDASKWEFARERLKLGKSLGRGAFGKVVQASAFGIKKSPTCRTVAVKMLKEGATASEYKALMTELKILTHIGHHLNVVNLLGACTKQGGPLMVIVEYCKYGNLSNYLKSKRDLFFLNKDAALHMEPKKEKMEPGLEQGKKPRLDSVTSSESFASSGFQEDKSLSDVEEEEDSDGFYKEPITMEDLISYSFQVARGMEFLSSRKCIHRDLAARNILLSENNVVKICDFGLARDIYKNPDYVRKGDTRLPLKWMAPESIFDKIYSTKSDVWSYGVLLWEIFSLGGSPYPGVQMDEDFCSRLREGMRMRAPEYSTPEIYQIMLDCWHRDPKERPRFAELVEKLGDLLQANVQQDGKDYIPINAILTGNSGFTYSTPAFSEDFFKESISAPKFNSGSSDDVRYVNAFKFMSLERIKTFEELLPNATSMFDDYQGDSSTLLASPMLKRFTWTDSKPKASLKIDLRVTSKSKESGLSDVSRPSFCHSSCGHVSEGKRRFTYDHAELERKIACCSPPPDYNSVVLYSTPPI

Compound: Nc1ncnc2sc(-c3c(-c4ccccc4)ncn3CC3CCCCC3)nc12
fraction unbound [8]: 0.016

Compound: CC(C)Cn1cnc(-c2ccccc2)c1-c1nc2c(N)ncnc2s1
IC50 (Angiopoietin-1 receptor [2]): 490 nM
fraction unbound [8]: 0.059
solubility [11]: 70 µM (≈ 24.5 µg/mL)

Compound: Nc1ncnc2sc(-c3c(-c4ccccc4)ncn3C[C@H]3CCCO3)nc12
IC50 (Angiopoietin-1 receptor [2]): 370 nM
fraction unbound [8]: 0.2

Compound: Nc1ncnc2sc(-c3c(-c4ccccc4)ncn3Cc3ccccc3N3CCOCC3)nc12
Activity (Rattus norvegicus [13]): inactive
IC50 (Angiopoietin-1 receptor [2]): 440 nM
fraction unbound [8]: 0.058
Activity (Rattus norvegicus [14]): Active

Further lines, results first:

Cmax [1]: 9 nM
IC50 (Angiopoietin-1 receptor [2]): 340 nM
Compound: Cc1cc(NC(=O)Nc2cccc(-c3ncn(C)c3-c3cc4c(N)ncnc4s3)c2)on1

IC50 (Angiopoietin-1 receptor [2]): 1400 nM
Compound: Cn1cnc(-c2cccc(NC(=O)Nc3ccccc3)c2)c1-c1cc2c(N)ncnc2s1

Vd [3]: 1.4 L/kg
half-life [4]: 108 min
IC50 (Angiopoietin-1 receptor [2]): 1800 nM
clearance [5]: 39 mL/min/kg
IC50 [6]: 10 µM
bioavailability [7]: > 100%
fraction unbound [8]: 0.045
IC50 [9]: 22 µM
IC50 (Angiopoietin-1 receptor [10]): 34 µM
Compound: Cn1cnc(-c2ccccc2)c1-c1cc2c(N)ncnc2s1

IC50 (Angiopoietin-1 receptor [2]): 1400 nM
Compound: Cc1ccc(Sc2cccc(-c3ncn(C)c3-c3cc4c(N)ncnc4s3)c2)cc1

IC50 (Angiopoietin-1 receptor [2]): 70 nM
Compound: Cn1cnc(-c2cccc(NC(=O)Nc3cc(C(F)(F)F)ccc3F)c2)c1-c1cc2c(N)ncnc2s1

Vd [3]: 1.2 L/kg
half-life [4]: 96 min
clearance [5]: 30.1 mL/min/kg
bioavailability [7]: > 100%
fraction unbound [8]: 0.052
PPB (Plasma): 94.6%
solubility [11]: 160 µM (≈ 49.3 µg/mL)
IC50 (Angiopoietin-1 receptor [10]): 20 µM
logD [12]: 2.7
Compound: Cn1cnc(-c2ccccc2)c1-c1nc2c(N)ncnc2s1

IC50 (Angiopoietin-1 receptor [2]): 3000 nM
solubility [11]: 171 µM (≈ 55.1 µg/mL)
Compound: CCn1cnc(-c2ccccc2)c1-c1nc2c(N)ncnc2s1
